The values that follow come from ChEMBL document CHEMBL2434895, “Design and application of a rigid quinazolone scaffold based on two-face Bim α-helix mimicking” (Eur J Med Chem, 2013).

pKi: −log10 of the molar value.

The term pKi denotes the Ki on a negative log10 scale, so that one unit is a factor of ten.

For experiment [1], the target named is Apoptosis regulator Bcl-2 (Homo sapiens, UniProt P10415). Nature of the experiment: Displacement of FAM-Bid BH3 peptide from recombinant Bcl-2 (unknown origin) expressed in Escherichia coli BL21 after 10 mins by fluorescence polarization assay. In general terms: In fluorescence polarisation assays a small probe gives low polarisation when free and higher when bound to something large.
Apoptosis regulator Bcl-2, sequence (P10415 whole entry): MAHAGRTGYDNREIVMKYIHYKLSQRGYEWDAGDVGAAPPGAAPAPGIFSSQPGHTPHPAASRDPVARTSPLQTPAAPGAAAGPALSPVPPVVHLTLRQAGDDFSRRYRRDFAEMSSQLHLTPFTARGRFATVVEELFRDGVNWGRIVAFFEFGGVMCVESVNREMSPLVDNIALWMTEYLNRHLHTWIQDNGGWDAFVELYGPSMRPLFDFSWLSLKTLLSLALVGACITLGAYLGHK

For experiment [2], the target named is Induced myeloid leukemia cell differentiation protein Mcl-1 (Homo sapiens, UniProt Q07820). Nature of the experiment: Displacement of FAM-Bid BH3 peptide from recombinant Mcl-1 (unknown origin) expressed in Escherichia coli BL21 after 10 mins by fluorescence polarization assay. The method in brief: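 Mcl-1 FP competition: 55 nM protein with 20 nM FAM-Bid BH3 peptide in 25 mM Tris pH 8.0, 150 mM NaCl, 2 min preincubation. Compounds added as serial dilutions from 10 mM DMSO stock, 10 min incubation, polarization measured. Tracer Kd 13 nM. Ki derived by Wang FP-assay equation.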
Induced myeloid leukemia cell differentiation protein Mcl-1, sequence (Q07820 whole entry): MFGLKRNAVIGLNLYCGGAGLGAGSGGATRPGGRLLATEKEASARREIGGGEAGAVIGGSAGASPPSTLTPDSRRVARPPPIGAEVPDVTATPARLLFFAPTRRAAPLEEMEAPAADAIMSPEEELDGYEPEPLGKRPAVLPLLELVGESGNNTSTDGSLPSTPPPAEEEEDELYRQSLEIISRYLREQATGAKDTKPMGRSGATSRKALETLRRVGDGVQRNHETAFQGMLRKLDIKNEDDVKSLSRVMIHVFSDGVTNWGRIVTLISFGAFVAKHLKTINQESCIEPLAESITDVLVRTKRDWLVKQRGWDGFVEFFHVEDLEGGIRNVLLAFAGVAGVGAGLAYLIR

`O=c1c2cc(O)c(O)c(O)c2nc(-c2ccccc2)n1Cc1ccccc1`: the negative logarithm of the Ki (pKi) in experiment [1] is 6.02; in experiment [2], 5.92.

Turning to `CC(C)c1ccc(O)c(Cn2c(-c3ccccc3)nc3c(O)c(O)c(O)cc3c2=O)c1`, the pKi is 5.95 in experiment [1] and 6.22 in experiment [2].

`Cc1ccc(O)c(Cn2c(-c3ccccc3)nc3c(O)c(O)c(O)cc3c2=O)c1`: the negative-log Ki (pKi) in experiment [1] is 6.75; in experiment [2], 6.91.

`CCCCNC(=O)c1cc(O)c(O)c(O)c1NC(=O)c1ccccc1`: the negative logarithm of the Ki (pKi) was 5.72 in experiment [1] and 5.70 in experiment [2].

With `O=C(Nc1c(C(=O)NCc2ccccc2)cc(O)c(O)c1O)c1ccccc1`, the negative-log Ki (pKi) in experiment [1] is 5.88; in experiment [2], 5.55.

As to `O=c1[nH]cnc2c(O)c(O)c(O)cc12`, the pKi was 5.03 in experiment [1] and 5.22 in experiment [2].

In the case of `O=C1c2ccccc2C(=O)c2c1cc(O)c(O)c2O`, the pKi in experiment [1] is 5.88; in experiment [2], 5.92.

On to `O=C(Nc1c(C(=O)NCCCc2ccccc2)cc(O)c(O)c1O)c1ccccc1`, for which the results for the negative logarithm of the Ki (pKi) in experiment [1] and in experiment [2] were 5.09 and 5.49, respectively.
